This is an account of results in ChEMBL document CHEMBL3351639, “Fluorinated analogues of marsanidine, a highly α2-AR/imidazoline I1 binding site-selective hypotensive agent. Synthesis and biological activities” (Eur J Med Chem, 2014).

The target in one series is Nischarin (Rattus norvegicus, UniProt Q4G017). In words: Displacement of […] from imidazoline I1 receptor in Sprague-Dawley rat kidney membranes after 45 mins by liquid scintillation counting. In kind it is cell membranes, Membrane.
In series [1] the test system is Rattus norvegicus. The experiment in a line: Hypertensive activity in anesthetized Wistar rat assessed as time required for maximal increase in mean arterial blood pressure at 0.1 mg/kg, iv measured during 60 mins post dose. It counts as organism-based. Also noted: dose 0.1 mg/kg, route intravenous. The note with it: in vivo, 1 h. The gist of the method:
(§1)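 Male Wistar rats (200–290 g) anaesthetized with thiopental 70 mg/kg i.p., maintained at 30 µg/kg/min; body temperature 36–37 °C. Carotid catheter recorded MAP and HR; jugular catheter for infusion. After 40 min of saline/thiopental infusion (1.2 ml/h), 0.1 mg/kg given as i.v. bolus (time 0). Signals sampled at 100 Hz. Maximal change from time 0 over 60 min, and its time, recorded. Saline vehicle control; n = 4–5.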

Series [2] deals with Rattus norvegicus. In words: Hypotensive activity in anesthetized Wistar rat assessed as maximal reduction in mean arterial blood pressure at 0.1 mg/kg, iv measured during 60 mins post dose. In kind it is functional. The essentials:
as §1

Series [3] concerns the target T1, Adrenergic receptor alpha-2 (Rattus norvegicus, UniProt P22086+P19328+P22909).
T1 sequence (P22086 whole entry): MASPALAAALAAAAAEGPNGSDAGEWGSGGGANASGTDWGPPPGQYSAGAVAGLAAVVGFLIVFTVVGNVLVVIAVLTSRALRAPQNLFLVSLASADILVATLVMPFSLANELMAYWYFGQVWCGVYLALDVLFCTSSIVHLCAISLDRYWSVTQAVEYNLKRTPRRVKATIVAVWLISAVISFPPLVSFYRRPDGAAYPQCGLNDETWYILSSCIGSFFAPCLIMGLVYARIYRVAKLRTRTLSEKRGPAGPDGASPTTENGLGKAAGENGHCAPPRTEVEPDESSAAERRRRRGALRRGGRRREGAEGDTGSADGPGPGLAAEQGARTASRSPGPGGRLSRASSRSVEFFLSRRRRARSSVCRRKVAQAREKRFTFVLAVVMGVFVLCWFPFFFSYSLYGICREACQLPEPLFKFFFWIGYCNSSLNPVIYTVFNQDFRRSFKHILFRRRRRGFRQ
T1 sequence (P19328 whole entry): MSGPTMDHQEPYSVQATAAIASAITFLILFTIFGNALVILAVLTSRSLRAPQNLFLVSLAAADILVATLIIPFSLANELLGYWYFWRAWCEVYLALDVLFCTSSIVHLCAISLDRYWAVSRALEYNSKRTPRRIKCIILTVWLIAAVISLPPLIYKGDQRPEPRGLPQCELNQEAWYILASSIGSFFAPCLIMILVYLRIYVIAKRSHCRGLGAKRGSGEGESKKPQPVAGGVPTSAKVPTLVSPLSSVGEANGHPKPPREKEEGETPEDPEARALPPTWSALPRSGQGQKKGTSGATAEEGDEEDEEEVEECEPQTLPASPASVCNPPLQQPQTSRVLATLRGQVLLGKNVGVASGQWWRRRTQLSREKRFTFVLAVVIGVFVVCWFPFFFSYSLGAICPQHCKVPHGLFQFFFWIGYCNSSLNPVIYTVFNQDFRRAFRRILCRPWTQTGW
T1 sequence (P22909 whole entry): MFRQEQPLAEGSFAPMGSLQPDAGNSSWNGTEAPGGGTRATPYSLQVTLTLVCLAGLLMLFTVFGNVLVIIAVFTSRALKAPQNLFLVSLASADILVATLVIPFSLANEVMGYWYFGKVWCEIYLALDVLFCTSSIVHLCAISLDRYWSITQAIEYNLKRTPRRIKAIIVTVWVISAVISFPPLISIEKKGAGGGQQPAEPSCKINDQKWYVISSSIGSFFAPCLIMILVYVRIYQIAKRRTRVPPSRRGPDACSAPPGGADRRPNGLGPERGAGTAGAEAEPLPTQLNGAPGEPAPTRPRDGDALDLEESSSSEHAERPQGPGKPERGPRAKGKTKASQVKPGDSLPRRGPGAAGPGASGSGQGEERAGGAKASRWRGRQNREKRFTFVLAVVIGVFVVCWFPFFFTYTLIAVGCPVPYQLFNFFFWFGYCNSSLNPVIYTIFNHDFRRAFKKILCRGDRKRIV
In words: Displacement of [3H]RX821002 from alpha2-adrenoceptor in Sprague-Dawley rat brain membranes after 45 mins by liquid scintillation counting. In kind it is cell membranes, Membrane. The gist of the method:
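Crude P2 membranes from brains of male Sprague-Dawley rats (250–280 g), 0.2–0.3 mg protein. Radioligand 1 nM [3H]RX821002 (α2) or [3H]prazosin (α1); 11 concentrations of compound, 0.1 nM–100 µM. Non-specific binding: 10 µM rauwolscine (α2) or 10 µM phenylephrine (α1). Triplicate incubation, RT, 45 min. PEI-soaked glass-fibre filtration, then scintillation counting. Ki by Cheng-Prusoff; 3–4 experiments, or one for low-affinity compounds.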
In general terms: Displacement assays read how much labelled ligand stays bound in the presence of the test substance.

The subject of series [4] is Rattus norvegicus. The experiment in a line: Hypotensive activity in anesthetized Wistar rat assessed as time required for maximal reduction in mean arterial blood pressure at 0.1 mg/kg, iv. In kind it is functional. The gist of the method: as §1
Series [5] has as its system Rattus norvegicus. In words: Cardiovascular activity in anesthetized Wistar rat assessed as time required for maximal reduction in heart rate at 0.1 mg/kg, iv measured during 60 mins post dose. It counts as functional. The gist of the method: as §1
The nature of series [6]: Displacement of […] from imidazoline I2 receptor in Sprague-Dawley rat kidney membranes after 45 mins by liquid scintillation counting. It counts as cell membranes, Membrane.
The target in series [7] is T2, Alpha-2A adrenergic receptor (Homo sapiens, UniProt P08913).
T2 sequence (P08913 whole entry): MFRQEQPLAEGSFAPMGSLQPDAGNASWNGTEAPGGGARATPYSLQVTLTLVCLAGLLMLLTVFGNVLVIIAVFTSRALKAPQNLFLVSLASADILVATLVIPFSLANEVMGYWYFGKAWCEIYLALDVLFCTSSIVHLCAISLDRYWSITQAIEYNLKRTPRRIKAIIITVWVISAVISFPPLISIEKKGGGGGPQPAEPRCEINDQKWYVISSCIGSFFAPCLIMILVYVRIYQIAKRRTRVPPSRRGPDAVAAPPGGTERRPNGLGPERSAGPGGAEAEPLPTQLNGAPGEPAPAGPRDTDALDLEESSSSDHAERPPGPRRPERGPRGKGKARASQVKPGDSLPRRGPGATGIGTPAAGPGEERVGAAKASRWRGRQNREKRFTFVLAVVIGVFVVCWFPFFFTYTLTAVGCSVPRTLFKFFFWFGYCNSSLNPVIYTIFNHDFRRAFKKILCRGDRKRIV
The experiment in a line: Displacement of [3H]RS-79948-197 from human alpha2A adrenoceptor expressed in CHO-K1 cells after 45 mins by liquid scintillation counting. It counts as cell-based. The gist of the method:
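Membranes from CHO-K1 cells stably expressing each human α2-AR subtype (6–10 µg protein). Used 0.2 nM [3H]RS-79948-197 and 8 serial dilutions of competitor in 50 mM potassium phosphate, pH 7.4. Non-specific binding defined with 100 µM oxymetazoline. Filtration, then scintillation counting. Run in duplicate, at least 3 repeats. One-site nonlinear fit; IC50 converted to Ki by Cheng-Prusoff.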

Chain of Nischarin (Q4G017 whole entry): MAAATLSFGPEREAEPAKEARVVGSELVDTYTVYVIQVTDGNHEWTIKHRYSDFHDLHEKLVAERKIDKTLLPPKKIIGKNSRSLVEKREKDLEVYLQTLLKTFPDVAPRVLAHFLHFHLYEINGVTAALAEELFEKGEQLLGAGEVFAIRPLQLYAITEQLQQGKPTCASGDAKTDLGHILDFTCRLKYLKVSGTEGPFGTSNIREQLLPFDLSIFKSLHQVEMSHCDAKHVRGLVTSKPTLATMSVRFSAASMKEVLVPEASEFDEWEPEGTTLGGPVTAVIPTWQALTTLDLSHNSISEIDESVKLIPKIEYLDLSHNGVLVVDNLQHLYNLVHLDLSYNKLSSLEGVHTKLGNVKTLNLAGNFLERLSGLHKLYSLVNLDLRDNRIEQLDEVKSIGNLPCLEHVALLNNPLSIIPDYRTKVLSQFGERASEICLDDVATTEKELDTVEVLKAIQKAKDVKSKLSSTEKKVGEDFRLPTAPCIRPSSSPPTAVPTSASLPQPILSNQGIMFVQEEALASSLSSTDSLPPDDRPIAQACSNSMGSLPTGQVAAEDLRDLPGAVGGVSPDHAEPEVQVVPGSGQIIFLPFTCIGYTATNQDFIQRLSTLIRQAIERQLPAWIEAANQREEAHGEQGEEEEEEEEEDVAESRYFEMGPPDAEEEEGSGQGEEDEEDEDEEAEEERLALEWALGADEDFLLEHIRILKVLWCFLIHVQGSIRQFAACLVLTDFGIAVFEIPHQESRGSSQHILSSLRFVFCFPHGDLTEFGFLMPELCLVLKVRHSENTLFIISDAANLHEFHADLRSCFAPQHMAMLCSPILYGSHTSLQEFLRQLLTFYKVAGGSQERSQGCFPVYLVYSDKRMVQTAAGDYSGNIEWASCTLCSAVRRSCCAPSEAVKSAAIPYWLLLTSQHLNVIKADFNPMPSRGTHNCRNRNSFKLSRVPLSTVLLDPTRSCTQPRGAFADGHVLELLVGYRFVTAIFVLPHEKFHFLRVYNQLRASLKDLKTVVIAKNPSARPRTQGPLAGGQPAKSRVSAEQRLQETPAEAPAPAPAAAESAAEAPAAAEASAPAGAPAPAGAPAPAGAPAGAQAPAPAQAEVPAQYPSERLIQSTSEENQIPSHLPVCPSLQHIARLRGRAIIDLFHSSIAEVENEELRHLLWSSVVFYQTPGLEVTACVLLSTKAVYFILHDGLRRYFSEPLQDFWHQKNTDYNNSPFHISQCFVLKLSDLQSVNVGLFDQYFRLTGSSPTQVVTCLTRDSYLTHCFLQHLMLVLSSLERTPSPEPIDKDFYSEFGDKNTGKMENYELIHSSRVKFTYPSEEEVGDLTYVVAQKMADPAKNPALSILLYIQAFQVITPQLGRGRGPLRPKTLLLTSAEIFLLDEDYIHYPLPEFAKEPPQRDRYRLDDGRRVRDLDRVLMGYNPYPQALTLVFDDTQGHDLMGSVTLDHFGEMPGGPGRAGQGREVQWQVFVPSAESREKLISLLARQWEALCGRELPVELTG

As a reminder, the IC50 is the concentration at which inhibition is half-maximal. The Ki is the equilibrium dissociation constant of an inhibitor or competing ligand from its target. Turning to `Fc1ccc2cnn(CC3=NCCN3)c2c1`, the IC50 on Nischarin stood at 33.5 µM. Further, the Time turned out to be 4 min with Rattus norvegicus [1], 36 min in the series with Rattus norvegicus [4] and 5 min with Rattus norvegicus [5]. The Activity with Rattus norvegicus [2] is 12.7 mmHg. For the same compound, the results for the Ki in series [3] and in series [6] were 29.73 nM and 0.00819 µM, respectively.
`Fc1cccc2cnn(N=C3NCCN3)c12` yielded an IC50 at Nischarin of 7.74 µM. In addition, the Time in the series on Rattus norvegicus [1] is reported as 4 min; in the series with Rattus norvegicus [4], 33 min; in the series on Rattus norvegicus [5] it was 10 min. In addition, in the series on Rattus norvegicus [2], the Activity stood at 59.4 mmHg. Moreover, the Ki in series [3] was 30.97 nM; in series [6], 349 µM; in series [7], 65 nM.
On Nischarin, `Fc1ccc2c(cnn2N=C2NCCN2)c1` gave an IC50 of 0.0916 µM. The Time is on record as 2 min in the series on Rattus norvegicus [1], 11 min in the series on Rattus norvegicus [4] and 5 min with Rattus norvegicus [5]. Also, the Activity in the series on Rattus norvegicus [2] was 8.6 mmHg. For the same compound, the Ki in series [3] was 64.33 nM; in series [6], 5.7 µM.
The compound `Fc1ccc2cnn(N=C3NCCN3)c2c1` yielded an IC50 at Nischarin of 20.7 µM. The Time in the series with Rattus norvegicus [1] is listed as 3 min; in the series on Rattus norvegicus [4], 35 min; in the series on Rattus norvegicus [5], 2 min. Moreover, the Activity in the series with Rattus norvegicus [2] stood at 36 mmHg. Moreover, the Ki is 26.2 nM in series [3], 22 µM in series [6] and 33 nM in series [7].
On to `Fc1ccc2c(cnn2CC2=NCCN2)c1`, for which the IC50 at Nischarin is 2.42 µM. Besides, the values for the Time with Rattus norvegicus [1], in the series on Rattus norvegicus [4] and in the series on Rattus norvegicus [5] were 2 min, 40 min and 38 min, respectively. Also, the Activity in the series on Rattus norvegicus [2] is recorded as 7.2 mmHg. Also, the Ki in series [3] came out at 32.17 nM; in series [6], 0.0104 µM.
